Assay results from ChEMBL document CHEMBL5321214, “Targeting the multifaceted neurotoxicity of Alzheimer's disease by tailored functionalisation of the curcumin scaffold” (Eur J Med Chem, 2023).
Calls of active or inactive are those of the source. No cut-off for these calls is given here.

Columns and labels:
Microglia [1] = test: Cytotoxicity against Sprague-Dawley rat microglial cells assessed as effect on cell viability at 1 to 20 uM incubated for 24 hrs by MTT assay; assay type: toxicity, cell-based; conditions: dose 1-20 µM
Procedure, shortened: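 Primary rat microglia, 6×10^4 cells/well, switched to serum-free medium 1 h before 24 h exposure (1–20 μM, DMSO ≤0.1%). MTT 0.18 mg/mL for 4 h at 37 °C, formazan dissolved in DMSO, absorbance 570 nm (reference 630 nm). Vehicle-treated cells = 100% viability.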

[2] = Effect on TNF-alpha release in Sprague-Dawley rat microglial cells at 20 uM by ELISA; assay type: toxicity, cell-based; conditions: microglia
Procedure, shortened: (§1)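 Primary cortical rat microglia in DMSO (≤0.1%) or vehicle for 1 h, then 100 ng/mL LPS for 24 h. TNF-α and IL-1β in culture medium by ELISA against standard curves (pg/mL), expressed as % of LPS-stimulated cultures. Mean ± SEM of 3 independent experiments; one-way ANOVA, Holm-Sidak test.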

[3] = Effect on IL-1 beta release in Sprague-Dawley rat microglial cells at 20 uM by ELISA; assay type: toxicity, cell-based; conditions: microglia; procedure, shortened: as §1
Microglia [4] = test: Antiinflammatory activity against Sprague-Dawley rat microglial cells assessed as inhibition of LPS-induced TNF-alpha production at 1 to 20 uM pretreated with compound for 1 hr followed by LPS stimulation for 24 hrs by ELISA; assay type: functional, cell-based; conditions: dose 1-20 µM, time 25.0 hrs; procedure, shortened: as §1
Microglia [5] = test: Antiinflammatory activity against Sprague-Dawley rat microglial cells assessed as inhibition of LPS-induced IL-1 beta production at 1 to 20 uM pretreated with compound for 1 hr followed by LPS stimulation for 24 hrs by ELISA; assay type: functional, cell-based; conditions: dose 1-20 µM, time 25.0 hrs; procedure, shortened: as §1
Microglia [6] = test: Antiinflammatory activity against Sprague-Dawley rat microglial cells assessed as downregulation of TNF-alpha mRNA expression at 10 uM pretreated with compound for 1 hr followed by LPS stimulation for 6 hrs by real-time PCR analysis; assay type: functional, cell-based; conditions: time 7.0 hrs
Procedure, shortened: (§2)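 Primary cortical microglia (postnatal day 1 rat pups, shaken off mixed glial cultures, ~97% Iba1-positive). Compound (DMSO ≤0.1%) for 1 h, then 100 ng/mL ultra-pure E. coli LPS for 6 h. QIAzol RNA extraction, SuperScript IV reverse transcription, real-time PCR. Mean ± SEM, n = 3 in triplicate; one-way ANOVA, Holm-Sidak test.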

Microglia [7] = test: Antiinflammatory activity against Sprague-Dawley rat microglial cells assessed as downregulation of IL-1 beta mRNA expression at 10 uM pretreated with compound for 1 hr followed by LPS stimulation for 6 hrs by real-time PCR analysis; assay type: functional, cell-based; conditions: time 7.0 hrs; procedure, shortened: as §2
Microglia [8] = test: Antiinflammatory activity against Sprague-Dawley rat microglial cells assessed as downregulation of NLRP3 mRNA expression at 10 uM pretreated with compound for 1 hr followed by LPS stimulation for 6 hrs by real-time PCR analysis; assay type: functional, cell-based; conditions: time 7.0 hrs; procedure, shortened: as §2
SH-SY5Y [9] = test: Cytotoxicity against human SH-SY5Y cells assessed as effect on cell viability at 1.25 to 40 uM incubated for 24 hrs by MTT assay; assay type: toxicity, cell-based; conditions: dose 1.25-40 µM
Procedure, shortened: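 SH-SY5Y, 2×10^4 cells/well, grown 24 h then exposed 24 h (1.25–40 μM) at 37 °C, 5% CO2. MTT 0.5 mg/mL in HBSS for 2 h, washed, formazan dissolved in isopropanol, read at 570 nm (reference 690 nm).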

SH-SY5Y [10] = test: Antioxidant activity in human SH-SY5Y cells assessed as increase in intracellular GSH level at 2.5 uM incubated for 24 hrs by […] fluorescence analysis; assay type: functional
Procedure, shortened: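 SH-SY5Y (2×10^4 cells/well) grown 24 h, then exposed to 2.5 μM for 24 h at 37 °C. Fluorescent probe added 30 min at 37 °C; read at ex 355/em 460 nm. GSH (μM) from a GSH standard curve. Mean ± SEM of three experiments; one-way ANOVA with Dunnett's test.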

SH-SY5Y [11] = test: Antioxidant activity in human SH-SY5Y cells assessed as reduction in intracellular ROS formation at 2.5 uM incubated for 24 hrs followed by incubation with t-BuOOH for 30 mins by H2DCF-DA staining based fluorescence analysis; assay type: functional; conditions: time 24.5 hrs
Procedure, shortened: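 SH-SY5Y (2×10^4 cells/well) exposed to 2.5 μM for 24 h, loaded with H2DCF-DA 30 min at room temperature, probe removed, then challenged with 50 μM t-BuOOH 30 min at room temperature. Fluorescence ex 485/em 535 nm, expressed as % ROS increase. Three independent experiments; one-way ANOVA with Dunnett's test.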

[12] = target: Keap1/Nrf2 (Homo sapiens) (UniProt Q16236+Q14145); test: Activation of Keap1/Nrf2 in human SH-SY5Y cells assessed as Nrf2 nuclear translocation by measuring increase in nuclear to cytosolic Nrf2 ratio at 2.5 uM incubated for 3 hrs by western blot analysis; assay type: cell-based
Sequence of Keap1/Nrf2 (Homo sapiens) (Q14145 whole entry, looked up): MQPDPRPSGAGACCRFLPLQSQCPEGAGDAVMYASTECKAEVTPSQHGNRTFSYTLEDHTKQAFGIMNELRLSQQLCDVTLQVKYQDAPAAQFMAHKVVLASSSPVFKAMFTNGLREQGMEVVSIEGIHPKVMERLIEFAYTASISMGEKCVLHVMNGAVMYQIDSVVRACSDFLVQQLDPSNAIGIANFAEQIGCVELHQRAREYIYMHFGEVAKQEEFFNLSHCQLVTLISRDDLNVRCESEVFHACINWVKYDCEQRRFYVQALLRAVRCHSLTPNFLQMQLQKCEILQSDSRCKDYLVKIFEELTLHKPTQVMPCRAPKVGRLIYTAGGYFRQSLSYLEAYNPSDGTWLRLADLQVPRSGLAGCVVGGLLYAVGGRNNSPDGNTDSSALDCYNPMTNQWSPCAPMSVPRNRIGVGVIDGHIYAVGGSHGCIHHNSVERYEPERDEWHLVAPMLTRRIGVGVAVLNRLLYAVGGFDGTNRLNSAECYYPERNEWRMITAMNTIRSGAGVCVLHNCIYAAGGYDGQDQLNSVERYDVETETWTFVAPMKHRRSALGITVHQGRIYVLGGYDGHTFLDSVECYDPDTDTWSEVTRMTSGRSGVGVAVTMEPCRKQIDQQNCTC
Sequence of Keap1/Nrf2 (Homo sapiens) (Q16236 whole entry, looked up): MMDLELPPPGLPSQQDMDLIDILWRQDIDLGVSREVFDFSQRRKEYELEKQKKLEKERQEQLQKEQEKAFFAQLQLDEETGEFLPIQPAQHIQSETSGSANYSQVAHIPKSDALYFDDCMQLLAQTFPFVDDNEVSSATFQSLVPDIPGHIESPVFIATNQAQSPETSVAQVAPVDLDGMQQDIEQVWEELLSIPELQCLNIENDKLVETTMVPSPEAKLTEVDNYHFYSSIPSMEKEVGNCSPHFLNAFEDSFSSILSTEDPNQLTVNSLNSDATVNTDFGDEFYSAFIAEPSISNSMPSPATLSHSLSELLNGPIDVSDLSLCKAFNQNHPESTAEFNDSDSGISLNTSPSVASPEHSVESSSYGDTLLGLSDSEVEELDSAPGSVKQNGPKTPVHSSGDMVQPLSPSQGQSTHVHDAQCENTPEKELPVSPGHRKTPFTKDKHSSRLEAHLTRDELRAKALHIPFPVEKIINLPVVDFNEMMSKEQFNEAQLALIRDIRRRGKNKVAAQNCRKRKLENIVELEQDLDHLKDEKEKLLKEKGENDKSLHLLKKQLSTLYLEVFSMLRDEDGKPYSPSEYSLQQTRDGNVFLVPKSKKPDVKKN
Procedure, shortened: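 SH-SY5Y seeded 2×10^6 cells/dish, grown 24 h, then exposed 3 h at 37 °C, 5% CO2. Nuclear and cytosolic fractions immunoblotted for Nrf2, membranes stripped and reprobed for β-actin and lamin B1 as loading references. Mean ± SEM of three independent experiments; one-way ANOVA with Dunnett's test.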

[13] = target: Amyloid-beta precursor protein (Homo sapiens) (UniProt P05067); test: Anti-oligomeric activity against Abeta42 (unknown origin) assessed as depletion of the formation of toxic HMW Abeta42 oligomers at 5 uM measured at day 7 from sample solubilization by capillary electrophoresis assay; conditions: time 7.0 day
Sequence of Amyloid-beta precursor protein (Homo sapiens) (P05067 whole entry): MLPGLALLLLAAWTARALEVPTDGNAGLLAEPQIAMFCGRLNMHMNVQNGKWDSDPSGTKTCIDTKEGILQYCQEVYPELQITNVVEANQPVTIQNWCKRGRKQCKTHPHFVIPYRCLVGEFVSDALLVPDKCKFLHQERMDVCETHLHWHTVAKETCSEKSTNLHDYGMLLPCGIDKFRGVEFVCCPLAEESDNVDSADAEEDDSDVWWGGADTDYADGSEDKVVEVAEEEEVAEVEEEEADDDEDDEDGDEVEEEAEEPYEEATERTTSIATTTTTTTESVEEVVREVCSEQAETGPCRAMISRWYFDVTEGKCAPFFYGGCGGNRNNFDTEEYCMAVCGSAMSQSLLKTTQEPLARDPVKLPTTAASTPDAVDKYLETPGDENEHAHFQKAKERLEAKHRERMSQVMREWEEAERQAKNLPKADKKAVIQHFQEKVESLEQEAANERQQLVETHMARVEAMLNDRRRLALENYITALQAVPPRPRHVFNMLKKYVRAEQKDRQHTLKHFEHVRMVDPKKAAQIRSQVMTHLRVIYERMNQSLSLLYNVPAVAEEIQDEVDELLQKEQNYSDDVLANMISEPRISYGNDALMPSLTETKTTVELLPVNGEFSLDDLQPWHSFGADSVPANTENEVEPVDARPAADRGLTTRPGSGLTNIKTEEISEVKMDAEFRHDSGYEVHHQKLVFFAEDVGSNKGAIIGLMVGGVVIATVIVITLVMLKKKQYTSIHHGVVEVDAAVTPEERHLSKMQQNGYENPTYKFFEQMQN
Procedure, shortened: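 Aβ42 stock diluted to 221 μM in 20 mM sodium phosphate pH 7.4 containing compound (ethanol stocks 1.53 mM). Capillary electrophoresis: BGE 80 mM sodium phosphate pH 7.4, 30 mbar × 3 s hydrodynamic injection, +12 kV, 25 °C, 200 nm detection. Oligomers assigned by effective mobility; HMW oligomer peak quantified semiquantitatively as normalised area %.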

## COc1ccc(/C=C/C(=O)/C(CC(=O)O)=C(O)/C=C/c2ccc(OC)cc2)cc1 (mixture of isomers)
Microglia [1]
  Activity: Non-Toxic
[2]
  Activity: Non-Toxic
[3]
  Activity: Non-Toxic
Microglia [4]
  Activity: inactive
Microglia [5]
  Activity: inactive

## COc1ccc(/C=C/C(=O)/C=C(O)/C=C/c2ccc(OC)cc2)cc1
Microglia [1]
  Activity: Non-Toxic
[2]
  Activity: Non-Toxic
[3]
  Activity: Non-Toxic
Microglia [4]
  Activity: inactive
Microglia [5]
  Activity: inactive
Microglia [6]
  Activity: inactive
Microglia [7]
  Activity: inactive
Microglia [8]
  Activity: inactive
SH-SY5Y [9]
  Activity: Non-Toxic
SH-SY5Y [10]
  Activity: inactive
SH-SY5Y [11]
  Activity: inactive
[12]
  Activity: inactive
[13]
  Activity: inactive

## CCOC(=O)C/C(C(=O)/C=C/c1ccc(OC)cc1)=C(O)\C=C\c1ccc(OC)cc1
Microglia [1]
  Activity: Non-Toxic
[2]
  Activity: Non-Toxic
[3]
  Activity: Non-Toxic
Microglia [4]
  Activity: Active
Microglia [5]
  Activity: Active
Microglia [6]
  Activity: Active
Microglia [7]
  Activity: Active
Microglia [8]
  Activity: Active
SH-SY5Y [9]
  Activity: Non-Toxic
SH-SY5Y [10]
  Activity: Active
SH-SY5Y [11]
  inhibition at 2.5 µM: 38%
[12]
  Activity: inactive
[13]
  Activity: inactive
